# Test results from ChEMBL document CHEMBL3608210, “LC-MS- and (1)H NMR Spectroscopy-Guided Identification of Antifungal Diterpenoids from Sagittaria latifolia” (J Nat Prod, 2015).
# The source made the active and inactive calls. The calls are words filed in the database; no cut-off is given here.
# How the values were obtained:
# Cryptococcus neoformans [1] = experiment: Antifungal activity against Cryptococcus neoformans ATCC 90113 assessed as inhibition of microbial growth incubated for 72 hrs at 30 degC by modified CLSI protocol based method; assay type: functional, organism-based; conditions: ATCC 90113, 72 h
# Method in brief: (§1)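 Strains were obtained from ATCC, and amphotericin B served as the positive control. IC50 was the concentration giving 50% growth inhibition of fungal cells. MIC was the lowest concentration allowing no detectable growth. The highest concentration tested was 20 μg/mL.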
# [2] = system: Cryptococcus bacillisporus; experiment: Antifungal activity against Cryptococcus gattii ATCC 32609 assessed as inhibition of microbial growth incubated for 72 hrs at 30 degC by modified CLSI protocol based method; assay type: functional, organism-based; conditions: ATCC 32609, 72 h; method in brief: as §1
# Cryptococcus neoformans [3] = experiment: Antifungal activity against Cryptococcus neoformans ATCC 90113 assessed as inhibition of microbial growth at 20 ug/ml incubated for 72 hrs at 30 degC by modified CLSI protocol based method; assay type: functional, organism-based; method in brief: as §1
# Vero = experiment: Cytotoxicity against african green monkey Vero cells assessed as reduction in cell viability incubated for 48 hrs by neutral red based assay; conditions: Chlorocebus sabaeus
# Method in brief: (§2)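 Vero (African green monkey kidney […]) and LLC-PK1 (pig kidney epithelial) cells were obtained from ATCC. Cytotoxicity was read by neutral red uptake, with doxorubicin as the positive control. IC50 was taken as the concentration giving 50% growth inhibition of the mammalian cells.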
# LLC-PK1 = experiment: Cytotoxicity against pig LLC-PK1 cells assessed as reduction in cell viability incubated for 48 hrs by neutral red based assay; conditions: Sus scrofa, LLC-PK1, 48 h; method in brief: as §2
Structure (SMILES),MIC (Cryptococcus neoformans [1]),IC50 [2],MIC [2],growth inhibition (GI) (Cryptococcus neoformans [3]),IC50 (Vero),IC50 (LLC-PK1),IC50 (Cryptococcus neoformans [1])
C[C@@H]1[C@H](O)[C@@H](C)/C=C/C=C/C=C/C=C/C=C/C=C/C=C/[C@H](O[C@@H]2O[C@H](C)[C@@H](O)[C@H](N)[C@@H]2O)C[C@@H]2O[C@](O)(C[C@@H](O)C[C@@H](O)[C@H](O)CC[C@@H](O)C[C@@H](O)CC(=O)O[C@H]1C)C[C@H](O)[C@H]2C(=O)O [AMPHOTERICIN B],0.7 µg/mL,0.1 µg/mL,0.3 µg/mL,–,–,–,–
C=C[C@@]1(C)CC[C@H]2C(=CC[C@H]3[C@@](C)(CO[C@@H]4O[C@@H](COC(C)=O)[C@H](O)[C@H]4O)CCC[C@]23C)C1,–,–,–,inactive,–,–,–
COc1cccc2c1C(=O)c1c(O)c3c(c(O)c1C2=O)C[C@@](O)(C(=O)CO)C[C@@H]3O[C@H]1C[C@H](N)[C@H](O)[C@H](C)O1 [DOXORUBICIN],–,–,–,–,5.4 µg/mL,0.4 µg/mL,–
C=C[C@@]1(C)CC[C@H]2C(=CC[C@H]3[C@@](C)(CO[C@@H]4O[C@@H](CO)[C@H](O)[C@H]4O)CCC[C@]23C)C1,> 20 µg/mL,1.8 µg/mL,20 µg/mL,–,30 µg/mL,21.5 µg/mL,3.7 µg/mL
C=C[C@@]1(C)CC[C@H]2C(=CC[C@H]3[C@@](C)(CO)CCC[C@]23C)C1,> 20 µg/mL,6.8 µg/mL,20 µg/mL,–,37.5 µg/mL,42.5 µg/mL,9.2 µg/mL
